The subject of series [1] is mortality of treated animals. Particulars: TF-induced hypercoagulation; cited from earlier work.
For series [2], the system named is tissue factor-induced thrombin generation in normal human platelet-poor plasma. The series can be described thus: Thrombin generation assay. The format is biochemical. The conditions noted are these: for maximal increase in Cmax over baseline / maximal increase in ETP over baseline: absence of rhs-TM, lower concentration range, not significant; for Cmax increase vs. control / ETP increase vs. control: presence of rhs-TM 10 nmol L^−1; for IC50: normal human PPP. In a few lines: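 Citrated blood (3.12%, 1/10 vol) came from unmedicated healthy donors; PPP was prepared at 1000× g for 20 min at room temperature. Individual-donor PPP was spiked with increasing test compound concentrations (3–948 or 3–1090 nmol L−1) or vehicle, with or without rhs-TM (final 10 nmol L−1). TF was 1.67 pmol L−1 and phospholipid 1.33 μmol L−1 (final). After 5 min at 37 °C, FluCa was added. Calibrated thrombogram gave Cmax and ETP; n = 8–12.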

Series [3] concerns thrombin generation in protein C-deficient human plasma. The series can be described thus: Thrombin generation assay. The format is biochemical. The conditions noted are these: absence or presence of rhs-TM. In a few lines: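 Lyophilised protein C-deficient human plasma was spiked with increasing test compound concentrations or vehicle, with or without rhs-TM (final 10 nmol L−1). Thrombin generation was triggered with TF 1.67 pmol L−1 and phospholipid 1.33 μmol L−1 (final), incubated 5 min at 37 °C, and started with FluCa (HEPES, CaCl2, fluorogenic substrate). Fluorescence was calibrated per sample; Cmax and ETP were derived; n = 3.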

The subject of series [4] is prothrombin fragment 1+2 generation in normal human platelet-poor plasma. The series can be described thus: Prothrombin fragment 1+2. It counts as biochemical. The conditions noted are these: for F1+2 increase: same concentration range as by the CAT method (melagatran 119–474, dabigatran 136–545 nmol L^−1); for IC50: read-out: F1+2 generation IC50, normal human PPP.
For series [5], the system named is prothrombin fragment 1+2 generation in protein C-deficient human plasma. The series can be described thus: Prothrombin fragment 1+2. The format is biochemical. Particulars: presence of TM. The method, boiled down:
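Protein C-deficient human plasma was spiked with test compound (increasing concentrations) or vehicle plus rhs-TM (final 10 nmol L−1), then defibrinated with PefablocFG (final 6 mg mL−1). The CAT-type TF/phospholipid trigger was used, started with Fluo-buffer (HEPES, CaCl2, 5% DMSO, no substrate) and stopped after 12 min with PPACK (final 10 μmol L−1). Samples went into EDTA (final 100 mmol L−1) at 4 °C and were stored at −20 °C. F1+2 was measured by ELISA.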

Series [6] relates to thrombin–antithrombin (TAT) complex. The series can be described thus: Tissue factor-induced hypercoagulability in rats: plasma TAT levels. It counts as in vivo. Particulars: rat; for effect on TF-induced increase in TAT levels: 0.3 mg kg^−1 i.v., 10 minutes after TF 8 mg kg^−1.
The test system of another series is plasma fibrinogen. The series can be described thus: Tissue factor-induced hypercoagulability in rats: fibrinogen levels. It counts as in vivo. The conditions noted are these: rat.
In another series the test system is platelet count. The series can be described thus: Tissue factor-induced hypercoagulability in rats: platelet count. The format is in vivo. The conditions noted are these: rat.
Series [7] relates to activated partial thromboplastin time. The series can be described thus: Activated partial thromboplastin time. It counts as in vivo. The conditions noted are these: rat, 15 minutes after drug, 10 minutes after TF. In a few lines: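 Male Wistar rats (227–273 g) were fasted overnight and anaesthetised with i.p. pentobarbital-Na (80–100 mg kg−1). Test compound in 0.9% NaCl (0.001–0.3 mg kg−1) or vehicle (1 mL kg−1) was given i.v., then 5 min later recombinant TF (8 mg kg−1) or vehicle (sham) was given as a slow i.v. bolus. Citrated aortic blood was drawn 10 min after TF. APTT was measured on PPP by ball coagulometer, as fold over baseline; n = 10.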

A short description of series [8]: Plasma concentrations of rivaroxaban and melagatran in rats. Particulars: rat, 15 minutes after drug, 10 minutes after TF. The format is in vivo.
The next series deals with thrombin bound to TM. Particulars: cited from earlier work.
A further series has as its system prothrombin time. The series can be described thus: Prothrombin time. It counts as in vivo. The conditions noted are these: rat; for PT prolongation: 15 minutes after drug, 10 minutes after TF. The method, boiled down: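 Rats (male Wistar, 227–273 g) were fasted overnight and anaesthetised with i.p. pentobarbital-Na (80–100 mg kg−1). Test compound in PEG:H2O:glycerol (996:100:60 g), 0.001–0.3 mg kg−1, or vehicle (1 mL kg−1) was given i.v. After 5 min, TF (8 mg kg−1) or vehicle (sham) was given as a slow i.v. bolus. Citrated aortic blood was taken 10 min later. PT on PPP by ball coagulometer, expressed as fold over baseline; n = 10.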

The mark [9] stands for this setting: melagatran at 119–474 nmol L^−1.
Setting [10] is: read-out: Cmax IC50, peak thrombin generation, +TM (rhs-TM 10 nmol L^−1).
The mark [11] stands for this setting: read-out: Cmax IC50, peak thrombin generation, −TM (absence of rhs-TM).
Where [12] appears, read: read-out: ETP IC50, endogenous thrombin potential, +TM (rhs-TM 10 nmol L^−1).
[13] abbreviates: read-out: ETP IC50, endogenous thrombin potential, −TM (absence of rhs-TM).
Where [14] appears, read: presence of rhs-TM 10 nmol L^−1.
Setting [15] is: whole dose range tested (0.001–0.3 mg kg^−1 i.v.).

Read-outs that look alike come from different tables or passages of the source. A value given as a limit tells only on which side of the number the result lay.

Consider 5 compounds from PMC4285304 (Journal of Thrombosis and Haemostasis, 2014).

For `CCOC(=O)CN[C@@H](C(=O)N1CC[C@H]1C(=O)NCc1ccc(/C(N)=N\O)cc1)C1CCCCC1` [ximelagatran], in [1], the “mortality rate, dose-dependent” value is “up to 67%” and the “mortality rate, time-dependent” value is on record as not above 88%.

`N=C(N)c1ccc(CNC(=O)[C@@H]2CCN2C(=O)[C@H](NCC(=O)O)C2CCCCC2)cc1` [Melagatran]: the “maximal increase in Cmax over baseline” value in [2] was 8%. For the same compound, in [2], the “maximal increase in ETP over baseline” value is recorded as 6%. Further, the “Cmax increase vs. control” value in [2] (setting [9]) was 2.2–2.7 fold. Besides, the “ETP increase vs. control” value in [2] (setting [9]) is given as 1.9–2.2 fold. Further, the IC50 in series [2] (setting [10]) is more than 950 nM; in series [2] (setting [11]) it was 940 ± 79 nM; in [2] (setting [12]), more than 950 nM; in series [2] (setting [13]) it was 732 ± 43 nM; in [4] (absence of rhs-TM), 368 ± 40 nM. Also, the “increase in ETP or Cmax” value in series [3] is “No increase”. In addition, the “F1+2 increase” value in series [4] (setting [14]) was 1.8–2.0 fold. Besides, in series [5], the “generation of F1+2” value is reported as “concentration-dependently inhibited”. For the same compound, the “TAT increase vs. TF control” value in series [6] (0.01 mg kg^−1 i.v., P < 0.01) is 1.6 fold. The “effect on TF-induced increase in TAT levels” value in [6] is “reduced”. For the same compound, the fibrinogen levels in the series with plasma fibrinogen (0.03 mg kg^−1 i.v., TF control 2.34 ± 0.08 g L^−1, P < 0.001) was found to be 1.41 ± 0.20 g/L. This compound also came in with a platelet count in the series with platelet count (0.01 mg kg^−1 i.v., TF control 644 × 10^3 μL^−1) of 559000 µL⁻¹. The APTT prolongation in [7] (0.001 mg kg^−1 i.v.) was 1.26 ± 0.05 x-fold over baseline; in [7] (0.003 mg kg^−1 i.v.), 1.34 ± 0.05 x-fold over baseline; in [7] (0.01 mg kg^−1 i.v.), 1.68 ± 0.03 x-fold over baseline; in [7] (0.03 mg kg^−1 i.v.) it was 2.17 ± 0.23 x-fold over baseline; in series [7] (0.1 mg kg^−1 i.v.), 2.08 ± 0.18 x-fold over baseline; in [7] (0.3 mg kg^−1 i.v.), 3.11 ± 0.27 x-fold over baseline. In addition, the Plasma concentration in series [8] (0.01 mg kg^−1 i.v.) worked out at 19.2 ± 0.9 ng/mL; in [8] (0.3 mg kg^−1 i.v.), 524.7 ± 26.1 ng/mL. Further, the “increase in the affinity of the thrombin inhibitor for the thrombin bound to TM” value in the series with thrombin bound to TM is “twofold increase”.

`[H]/N=C(/N)c1ccc(NCc2nc3cc(C(=O)N(CCC(=O)O)c4ccccn4)ccc3n2C)cc1` [Dabigatran]: the “maximal increase in Cmax over baseline” value in series [2] amounted to 11%. Besides, the “maximal increase in ETP over baseline” value in series [2] is 5%. The “Cmax increase vs. control” value in series [2] (dabigatran at 68–545 nmol L^−1) is 2.0–3.3 fold. For the same compound, the “ETP increase vs. control” value in series [2] (dabigatran at 136–545 nmol L^−1) is on record as 2.2–2.6 fold. The IC50 in series [2] (setting [10]) is more than 1090 nM; in series [2] (setting [11]), 976 ± 71 nM; in series [2] (setting [12]), more than 1090 nM; in series [2] (setting [13]) it was 722 ± 44 nM; in series [4] (absence of rhs-TM), 387 ± 63 nM. The “increase in ETP or Cmax” value in [3] is reported as “No increase”. For the same compound, the “F1+2 increase” value in [4] (setting [14]) is recorded as 1.6–1.9 fold. For the same compound, the “generation of F1+2” value in series [5] is “concentration-dependently inhibited”.

Consider `O=C(NC[C@H]1CN(c2ccc(N3CCOCC3=O)cc2)C(=O)O1)c1ccc(Cl)s1` [Rivaroxaban], for which the IC50 in series [2] (setting [10]) worked out at 44 ± 6 nM; in series [2] (setting [11]), 66 ± 5 nM; in series [2] (setting [12]), 57 ± 8 nM; in [2] (setting [13]), 697 ± 106 nM; in series [4] (absence of rhs-TM), 12 ± 7 nM; in [4] (setting [14]), 14 ± 7 nM. The “generation of F1+2” value in [5] is on record as “concentration-dependently inhibited”. In addition, the “effect on TF-induced increase in TAT levels” value in series [6] is on record as “complete inhibition”. The fibrinogen concentration result in the series on plasma fibrinogen (setting [15]) is given as “not affected”. The platelet count result with platelet count (setting [15]) is listed as “not affected”. Further, the PT prolongation is on record as 1.00 ± 0.04 x-fold over baseline in the series on prothrombin time (0.001 mg kg^−1 i.v.); 1.02 ± 0.02 x-fold over baseline with prothrombin time (0.003 mg kg^−1 i.v.); 0.96 ± 0.02 x-fold over baseline in the series on prothrombin time (0.01 mg kg^−1 i.v.); 1.03 ± 0.02 x-fold over baseline in the series on prothrombin time (0.03 mg kg^−1 i.v.); 1.26 ± 0.06 x-fold over baseline in the series on prothrombin time (0.1 mg kg^−1 i.v.); 1.92 ± 0.05 x-fold over baseline in the series with prothrombin time (0.3 mg kg^−1 i.v.). Further, the “prolongation of PT over the dose range” value in the series with prothrombin time (dose range 0.001–0.3 mg kg^−1 i.v.) is reported as 1.0–1.9 fold over baseline.

On to `N=C(N)NCCCNC(=O)[C@@H]1CCCCN1C(=O)[C@@H](CC1CCCCC1)NCC(=O)O` [inogatran], for which the “increase in the affinity of the thrombin inhibitor for the thrombin bound to TM” value in the series with thrombin bound to TM was “twofold increase”.
